Test results: ChEMBL document CHEMBL1139862, “Malaria-infected mice are cured by a single dose of novel artemisinin derivatives” (2007)

Legend:
Format in all cases: functional
[1] = tested on: Mus musculus; assay: Survival of Plasmodium berghei GFP infected mice (Mus musculus) at 10 mg/kg, subcutaneous after single dose
Summary of the method: (§1)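 Single subcutaneous dose given on day 1 after infection; vehicle Tween 80 (70%)/ethanol (30%), then 10× dilution with water. Three animals per dimer group. Read-out is average survival in days after infection. Mice alive at day 30 were sacrificed, and if no parasites were detected they were counted cured. Parasitemia was measured by flow cytometry.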

[2] = tested on: Mus musculus; assay: Survival of Plasmodium berghei GFP infected mice (Mus musculus) at 30 mg/kg, peroral after three doses; details: route oral
Summary of the method: as §1, with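 “Three consecutive daily oral doses starting” for “Single subcutaneous dose given on”, “Survivors” for “Mice alive”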

[3] = tested on: Mus musculus; assay: Survival of Plasmodium berghei GFP infected mice (Mus musculus) at 3 mg/kg, subcutaneous after single dose; summary of the method: as §1
[4] = tested on: Mus musculus; assay: Survival of Plasmodium berghei GFP infected mice (Mus musculus) at 30 mg/kg, subcutaneous after single dose; summary of the method: as §1

## C[C@H]1[C@@H](CC(C[C@H]2O[C@H]3O[C@@]4(C)CC[C@H]5[C@H](C)CC[C@@H]([C@H]2C)[C@@]35OO4)C(=O)NNC(=O)c2ccncc2)O[C@@H]2O[C@@]3(C)CC[C@H]4[C@H](C)CC[C@@H]1[C@@]24OO3 (some centres not stated)
[1]
  Survival: 10 days
[2]
  Survival: 7 days
[3]
  Survival: 9 days
[4]
  Survival: >30 days

## C[C@H]1[C@@H](CC(O)(COCc2ccncc2)C[C@H]2O[C@@H]3O[C@@]4(C)CC[C@H]5[C@H](C)CC[C@@H]([C@H]2C)[C@@]35OO4)O[C@@H]2O[C@@]3(C)CC[C@H]4[C@H](C)CC[C@@H]1[C@@]24OO3 (some centres not stated)
[1]
  Survival: 13.3 days
[2]
  Survival: >30 days
[3]
  Survival: 9.7 days
[4]
  Survival: 15 days

## C[C@H]1[C@H](OC(=O)CCC(=O)O)O[C@@H]2O[C@@]3(C)CC[C@H]4[C@H](C)CC[C@@H]1[C@@]24OO3 [ARTESUNATE]
[1]
  Survival: 8.6 days
[2]
  Survival: 7.5 days
[3]
  Survival: 7.3 days
[4]
  Survival: 9.1 days

## Cc1ccc(COCC(C[C@H]2O[C@@H]3O[C@@]4(C)CC[C@H]5[C@H](C)CC[C@@H]([C@H]2C)[C@@]35OO4)C[C@H]2O[C@@H]3O[C@@]4(C)CC[C@H]5[C@H](C)CC[C@@H]([C@H]2C)[C@@]35OO4)cc1 (some centres not stated)
[1]
  Survival: 10 days
[2]
  Survival: >30 days
[3]
  Survival: 8 days
[4]
  Survival: 27 days

## C[C@H]1[C@@H](CC(CNc2ccccc2)C[C@H]2O[C@@H]3O[C@@]4(C)CC[C@H]5[C@H](C)CC[C@@H]([C@H]2C)[C@@]35OO4)O[C@@H]2O[C@@]3(C)CC[C@H]4[C@H](C)CC[C@@H]1[C@@]24OO3 (some centres not stated)
[1]
  Survival: 12.3 days
[3]
  Survival: 8 days
[4]
  Survival: >30 days

## C[C@H]1[C@@H](CC(C[C@H]2O[C@H]3O[C@@]4(C)CC[C@H]5[C@H](C)CC[C@@H]([C@H]2C)[C@@]35OO4)C(=O)NCc2ccccc2)O[C@@H]2O[C@@]3(C)CC[C@H]4[C@H](C)CC[C@@H]1[C@@]24OO3 (some centres not stated)
[1]
  Survival: 15 days
[2]
  Survival: 12.7 days
[3]
  Survival: 12.3 days
[4]
  Survival: >30 days

## C[C@H]1[C@@H](CC(C[C@H]2O[C@H]3O[C@@]4(C)CC[C@H]5[C@H](C)CC[C@@H]([C@H]2C)[C@@]35OO4)C(=O)NC(C)(C)C)O[C@@H]2O[C@@]3(C)CC[C@H]4[C@H](C)CC[C@@H]1[C@@]24OO3 (some centres not stated)
[1]
  Survival: 25.3 days
[2]
  Survival: 14.7 days
[3]
  Survival: 14 days
[4]
  Survival: >30 days
